Test results as given in article PMC7056570 (Molecular cancer therapeutics, 2019).

Experiments:
[1] = system: silvestrol-resistant 697-R leukemic cells; assay: Cell proliferation of MDR1-overexpressing leukemic cells, 3 days; type: cell-based; conditions: for sensitivity to MDR1 inhibition: 697-R versus 697 cells
[2] = system: parental 697 leukemic cells; assay: Cell proliferation of parental leukemic cells, 3 days; type: cell-based; conditions: 72 h, read-out: IC50 in 697 cells
Toxicology study in dogs = type: in vivo; conditions: same protocol, same lab
[3] = cited from earlier work
[4] = system: panel of MPNST, schwannoma, and meningioma cell lines; assay: Growth-inhibitory activity compared in the cell line panel; type: cell-based; conditions: all cell lines tested
Summary of the method: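 Compounds were made up as 10-mM stocks in DMSO. Cell lines were authenticated by STR genotyping and confirmed mycoplasma-free. Proliferation was read by resazurin assay.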

STS26T MPNST cells = assay: Flow cytometry cell cycle analysis, STS26T; type: cell-based, human; conditions: one- or two-IC50 doses, three days
ST8814 MPNST cells = assay: Flow cytometry cell cycle analysis, ST8814; type: cell-based, human; conditions: one- or two-IC50 doses, three days

Compound | IC50 ([1]; MDR1, 72 h, read-out: IC50 in 697-R cells) | IC50 [2] | pulmonary toxicity in dogs (Toxicology study in dogs) | oral bioavailability [3] | sensitivity to MDR1 inhibition [1] | potency relative to silvestrol [4] | G2/M fraction (STS26T MPNST cells) | G2/M fraction (ST8814 MPNST cells)
COC(=O)[C@H]1[C@@H](O)[C@@]2(O)c3c(OC)cc(O[C@@H]4O[C@@H]([C@H](O)CO)CO[C@H]4OC)cc3O[C@@]2(c2ccc(OC)cc2)[C@@H]1c1ccccc1 [Silvestrol, reference compound] | 26 nM | 3.5 nM | massive lung damage | < 2% | – | – | – | –
COc1ccc([C@@]23Oc4cc(OC)cc(OC)c4[C@]2(O)[C@H](O)[C@H](C(N)=O)[C@H]3c2ccccc2)cc1 [Didesmethylrocaglamide] | – | 3 nM | – | – | not sensitive to MDR1 inhibition | ~ 2 fold | marked increase in the G2/M fraction | marked increase in the G2/M fraction
COc1ccc([C@@]23Oc4cc(OC)cc(OC)c4[C@]2(O)[C@H](O)[C@H](C(=O)N(C)C)[C@H]3c2ccccc2)cc1 [Rocaglamide] | – | 8 nM | did not produce adverse pulmonary findings | – | not sensitive to MDR1 inhibition | – | marked increase in the G2/M fraction | marked increase in the G2/M fraction
